The record followed here is ChEMBL document CHEMBL4823242, “Cytotoxic Naphthoquinone Analogues, Including Heterodimers, and Their Structure Elucidation Using LR-HSQMBC NMR Experiments” (J Nat Prod, 2021).

Molecules are shown by their SMILES.

Assay type in all cases: functional, cell-based
The test system of one experiment is MDA-MB-435. Put plainly: Cytotoxicity against human MDA-MB-435 cells after 72 hrs by Cell Titer-Blue cell viability assay. The settings on record: MDA-MB-435, 72 h. The method in brief: (§1)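 Cells kept at 37 °C, 5% CO2 in RPMI 1640 with 10% FBS, penicillin 100 units/mL and streptomycin 100 μg/mL. Log-phase cells harvested by trypsin, washed twice, seeded at 5,000 per well and left overnight. DMSO-dissolved samples diluted and added, then 72 h at 37 °C. Viability read by CellTiter-Blue absorbance. IC50 is the concentration giving 50% growth relative to DMSO control.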

The test system of the next experiment is MDA-MB-231. As to the kind of experiment: Cytotoxicity against human MDA-MB-231 cells after 72 hrs by Cell Titer-Blue cell viability assay. As to conditions: MDA-MB-231, 72 h. The method in brief: as §1
For another experiment, the system named is OVCAR-3. As to the kind of experiment: Cytotoxicity against human OVCAR-3 cells after 72 hrs by Cell Titer-Blue cell viability assay. As to conditions: OVCAR-3, 72 h. The method in brief: as §1
A general note: Resazurin is reduced to fluorescent resorufin, in cell work by metabolically active cells.

The IC50 is the midpoint of a concentration-inhibition curve. High values mean weaker potency, low ones greater potency.

Turning to `CCc1c(OC)cc2c(c1O)C(=O)C=C(OC)C2=O`, the IC50 with MDA-MB-435 stood at 2.1 µM; with MDA-MB-231 it was 7.8 µM; in the experiment on OVCAR-3 it was 7.3 µM.
The like results for `CCc1c(OC)cc2c(c1O)C(=O)C[C@@H](OC)[C@H]2O` were, in that order, > 25 µM, > 25 µM and > 25 µM.
The like results for `COC1=CC(=O)c2c(cc(OC)c(C)c2O)C1=O` were, in that order, 3.2 µM, 15 µM and 9.6 µM.
The like results for `COC1=CC(=O)c2c(cc(OC)c(C(C)OC(C)=O)c2O)C1=O` (racemic) were, in that order, 0.7 µM, 6.2 µM and 0.9 µM.
For `COC1=CC(=O)c2c(cc(OC)c(C(C)C3=C(O)C(=O)c4cc(OC)cc(O)c4C3=O)c2O)C1=O` (racemic), the concentration for half-maximal inhibition (IC50) in the experiment with MDA-MB-435 was found to be 3.6 µM; in the experiment on MDA-MB-231, 20 µM; in the experiment on OVCAR-3, 17 µM.
With `CCc1c(OC)cc2c(c1O)C(=O)C(C(C)c1c(OC)cc3c(c1O)C(=O)C=C(OC)C3=O)=C(O)C2=O` (racemic), the figures for the half-maximal inhibitory concentration (IC50) in the experiment with MDA-MB-435, with MDA-MB-231 and with OVCAR-3 were 15 µM, 17 µM and 18 µM, respectively.
As to `COC1=CC(=O)c2c(cc(OC)c(C(C)OC)c2O)C1=O` (racemic), the IC50 was 3.4 µM in the experiment on MDA-MB-435, 12 µM with MDA-MB-231 and 13 µM in the experiment with OVCAR-3.
As to `COC1=CC(=O)c2c(cc(OC)c(C(C)O)c2O)C1=O` (racemic), the IC50 with MDA-MB-435 is 3 µM; in the experiment with MDA-MB-231, 12 µM; in the experiment on OVCAR-3 it was 7.9 µM.
With `COC1=CC(=O)c2c(cc(OC)c(C(C)C3=C(O)C(=O)c4cc(O)c(C(C)=O)c(O)c4C3=O)c2O)C1=O` (racemic) [KIRSCHSTEININ], the figures for the IC50 in the experiment with MDA-MB-435, in the experiment with MDA-MB-231 and in the experiment on OVCAR-3 were 2.2 µM, 4.4 µM and 6.6 µM, respectively.
As for `CC(=O)O[C@H]1C(=O)[C@@]2(C)[C@H]([C@H](OC(=O)c3ccccc3)[C@]3(O)C[C@H](OC(=O)[C@H](O)[C@@H](NC(=O)c4ccccc4)c4ccccc4)C(C)=C1C3(C)C)[C@]1(OC(C)=O)CO[C@@H]1C[C@@H]2O` [PACLITAXEL], the figures for the half-inhibitory concentration (IC50) in the experiment with MDA-MB-231 and in the experiment on OVCAR-3 were 0.0002 µM and 0.0051 µM, respectively.
